Assay results from ChEMBL document CHEMBL1153722, “Design, synthesis, and characterization of peptide-based rab geranylgeranyl transferase inhibitors” (J Med Chem, 2009).
Peptide text beside a SMILES is read from it. * marks the point of attachment. Hydrocinnamoyl = O=C(CCc1ccccc1)*; Undecanoyl = CCCCCCCCCCC(=O)*; Morpholide = C1CN(*)CCO1; NHOH = ON*

Species: Rattus norvegicus
Assay: Inhibition of rat recombinant Rab geranylgeranyltransferase at 100 uM in presence of canine Rab7 and rat REP1 NBD-FPP based continuous fluorimetric assay
How it was run: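 Continuous fluorometric assay in 96/384-well format: 3 μM Rab7, 3 μM REP1, 9 μM NBD-FPP and 400 nM RabGGTase, with or without inhibitor. […] IC50 was calculated from three independent measurements.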

Row | Compound | inhibition
1 | O=C(CNC(=O)[C@@H]1CCCN1C(=O)c1coc(-c2ccccc2)n1)N[C@@H](Cc1c[nH]cn1)C(=O)Nc1ccc(F)cc1F | 87%
2 | Cc1nc(C)c(C(=O)OC[C@H](NC(=O)[C@H](C)NC(=O)[C@H](COC(=O)c2oc(C)nc2C)NC(=O)c2coc(-c3ccccc3)n2)C(=O)O)o1 | 95%
3 | O=C(CNC(=O)[C@H](Cc1ccc(O)cc1)NC(=O)c1coc(-c2ccccc2)n1)N[C@@H](Cc1ccc(O)cc1)C(=O)O | 58%
4 | COC(=O)[C@H](Cc1ccc(O)cc1)NC(=O)CNC(=O)[C@H](Cc1ccc(O)cc1)NC(=O)c1ccc(F)cc1 | 93%
5 | O=C(CCc1ccccc1)N[C@@H](CO)C(=O)N[C@@H](Cc1ccccc1)C(=O)N[C@@H](CO)C(=O)Nc1ccc(N2CCOCC2)cc1 | 95%
6 | COC(=O)[C@H](CO)NC(=O)CNC(=O)[C@H](Cc1ccccc1)NC(=O)c1coc(-c2ccccc2)n1 | 115%
7 | NC(=O)CC[C@H](NC(=O)[C@H](Cc1ccccc1)NC(=O)CNC(=O)CCc1ccccc1)C(=O)N1CCOCC1 (Hydrocinnamoyl-Gly-Phe-Gln-Morpholide) | 89%
8 | O=C(CNC(=O)C1CCCN1C(=O)/C=C/c1ccccc1)NC(Cc1ccccc1)C(=O)NCc1ccc(F)cc1F (stereo not given) | 54%
9 | O=C(/C=C/c1ccc(F)cc1)N[C@@H](CO)C(=O)N[C@@H](Cc1ccccc1)C(=O)N[C@@H](CO)C(=O)N1CCOCC1 | 75%
10 | COC(=O)[C@H](CO)NC(=O)CNC(=O)[C@H](Cc1ccccc1)NC(=O)c1csc(-c2cccs2)n1 | 123%
11 | NCCOC(=O)[C@H](Cc1ccc(O)cc1)NC(=O)[C@H](Cc1ccc(O)cc1)NC(=O)[C@H](Cc1ccc(O)cc1)NC(=O)c1ccc(F)cc1F | 97%
12 | CON(C)C(=O)[C@H](CCC(N)=O)NC(=O)[C@H](Cc1ccccc1)NC(=O)[C@H](C)NC(=O)CCc1ccccc1 | 112%
13 | CC(C)C[C@H](NC(=O)[C@H](COC(C)(C)C)NC(=O)[C@H](Cc1ccccc1)NC(=O)/C=C/c1ccc(F)cc1)C(=O)O | 103%

Now from value to compound:

Row | inhibition | Compound
14 | 68% | CCCCCCCCCCC(=O)N[C@@H](Cc1c[nH]cn1)C(=O)N[C@@H](Cc1ccccc1)C(=O)N[C@@H](Cc1ccc(O)cc1)C(=O)OC (Undecanoyl-His-Phe-Tyr-OMe)
15 | 74% | CCCCCCCCCCCOc1ccc(C(=O)N[C@@H](Cc2c[nH]cn2)C(=O)N[C@@H](Cc2ccc(O)cc2)C(=O)N[C@@H](Cc2ccccc2)C(=O)OCCN)cc1
16 | 108% | C=CCCCCCCCCCOC(=O)[C@H](CC(C)C)NC(=O)[C@H](COC(C)(C)C)NC(=O)[C@H](Cc1ccccc1)NC(=O)CCc1ccccc1
17 | 120% | C=CCCCCCCCCCOC(=O)[C@H](CCC(N)=O)NC(=O)[C@H](Cc1ccccc1)NC(=O)[C@H](CO)NC(=O)CCc1ccccc1
18 | 98% | NCCCC[C@H](NC(=O)CCc1ccccc1)C(=O)N[C@@H](Cc1c[nH]cn1)C(=O)N[C@@H](CO)C(=O)NC1CCCCC1
19 | 87% | C=CCCCCCCCCCOC(=O)[C@H](CO)NC(=O)[C@H](Cc1ccccc1)NC(=O)[C@H](CO)NC(=O)/C=C/c1ccc(F)cc1
20 | 93% | CCCCCCCCCCCCCC(=O)N[C@@H](Cc1ccc(O)cc1)C(=O)N[C@@H](Cc1ccc(O)cc1)C(=O)N[C@@H](Cc1ccc(O)cc1)C(=O)NC1CCCCC1
21 | 61% | CCCCCCCCCCC(=O)N[C@@H](Cc1c[nH]cn1)C(=O)N[C@@H](Cc1ccccc1)C(=O)N[C@@H](Cc1ccc(O)cc1)C(=O)OCCN
22 | 73% | CCCCCCCCCCC(=O)N[C@@H](Cc1ccc(O)cc1)C(=O)N[C@@H](Cc1c[nH]cn1)C(=O)N[C@@H](Cc1c[nH]cn1)C(=O)NCCCCN
23 | 78% | CCCCCCCCCCC(=O)N[C@@H](Cc1c[nH]cn1)C(=O)N[C@@H](Cc1c[nH]cn1)C(=O)N[C@@H](CO)C(=O)NO (Undecanoyl-His-His-Ser-{NHOH})
24 | 81% | CCCCCCCCCCC(=O)N[C@@H](Cc1c[nH]cn1)C(=O)N[C@@H](Cc1c[nH]cn1)C(=O)N[C@@H](CO)C(N)=O (Undecanoyl-His-His-Ser-NH2)
25 | 106% | CCCCCCCCCCCCCC(=O)OC[C@H](NC(=O)CNC(=O)[C@H](COC(=O)CCCCCCCCCCCCC)NC(=O)c1coc(-c2ccccc2)n1)C(=O)O
